Assay results: the RNAGym collection of RNA variant scans (doi:10.1126/science.aae0568)
This sample holds only a part of the variants without activity.

B1: tRNA (parent)
chain: GUUCCGUUGGCGUAAUGGUAACGCGUCUCCCUCCUAAGGAGAAGACUGCGGGUUCGAGUCCCGUACGGAACG

Variants of: B1
Assay: yeast fitness relative to wild type (ratio to wild type); higher = fitter; tRNA-Arg(CCU), competitive growth, 37 C, YPD
Procedure, shortened: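 The tRNA-Arg(CCU) gene variants were made by chemical synthesis with a 3% per-site mutation rate at 69 sites and inserted at the native genomic locus of Saccharomyces cerevisiae. After pooling, the strains were competed in YPD at 37°C for 24 hours in six parallel replicates. Gene amplicons from the start population and each end population were read by 100-nucleotide paired-end sequencing, and Darwinian fitness relative to wild type was taken from genotype frequency changes. Genotypes needed ≥ 100 starting reads, and estimates < 0.5 were set to 0.5.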
Work on A36C A42U A65U yielded a yeast fitness of 0.647.
With A36C A43U the yeast fitness was 0.575.
A36C A45C C49U C55G C62A G68A gave a yeast fitness of no more than 0.5.
In the case of A36C A45C G48A, the yeast fitness is reported as no more than 0.5.
For A36C A45C U54A A57C, the yeast fitness was 0.538.
Variant A36C A45U U59A has a yeast fitness of no more than 0.5.
For A36C A57U, the yeast fitness was 0.509.
Variant A36C A57U C60A has a yeast fitness of no more than 0.5.
A36C A69U gave a yeast fitness of 0.63.
Variant A36C C46G has a yeast fitness of 0.543.
A36C C46G G51A gave a yeast fitness of no more than 0.5.
A36C C46U showed a yeast fitness of 0.577.
With A36C C49A U54C U64C the yeast fitness was no more than 0.5.
Variant A36C C49U G67C has a yeast fitness of 0.532.
Variant A36C C55U C66A has a yeast fitness of no more than 0.5.
With A36C C60U C62U A65C the yeast fitness was no more than 0.5.
Work on A36C C61U yielded a yeast fitness of 0.581.
Work on A36C C66U yielded a yeast fitness of 0.575.
For A36C G38A G58A, the yeast fitness was 0.562.
A36C G38C showed a yeast fitness of 0.524.
A36C G38C A45G showed a yeast fitness of 0.585.
Work on A36C G38C G50C G51A G63C yielded a yeast fitness of 0.642.
For A36C G38C G52A, the yeast fitness was no more than 0.5.
With A36C G41A U53C A65U the yeast fitness was no more than 0.5.
A36C G44U gave a yeast fitness of no more than 0.5.
With A36C G48A the yeast fitness was 0.594.
Work on A36C G48C C62U yielded a yeast fitness of no more than 0.5.
A36C G50A showed a yeast fitness of 0.608.
Variant A36C G50C U53C has a yeast fitness of no more than 0.5.
A36C G52A showed a yeast fitness of no more than 0.5.
Work on A36C G56C A57C yielded a yeast fitness of 0.593.
In the case of A36C G58A, the yeast fitness is reported as 0.618.
A36C G68A gave a yeast fitness of 0.56.
With A36C U47A G56U the yeast fitness was 0.617.
A36C U53A showed a yeast fitness of 0.643.
In the case of A36C U59C, the yeast fitness is reported as 0.562.
Work on A36C U64A yielded a yeast fitness of 0.932.
Work on A36C U64C yielded a yeast fitness of 0.824.
In the case of A36G A37C A43G, the yeast fitness is reported as 0.63.
With A36G A37U C61G the yeast fitness was no more than 0.5.
For A36G A37U C66A A69U, the yeast fitness was no more than 0.5.
For A36G A37U G56C, the yeast fitness was no more than 0.5.
A36G A37U U64C A65G showed a yeast fitness of no more than 0.5.
In the case of A36G A40C A42G C61U, the yeast fitness is reported as 0.566.
Work on A36G A40G yielded a yeast fitness of 1.01.
With A36G A40U G44A the yeast fitness was 1.06.
In the case of A36G A42C C49A, the yeast fitness is reported as 0.548.
Work on A36G A42U U53C G58C yielded a yeast fitness of 0.569.
Variant A36G A43C has a yeast fitness of 0.819.
With A36G A43U U47G U53G the yeast fitness was no more than 0.5.
With A36G A45C A57C U64A G68A the yeast fitness was no more than 0.5.
In the case of A36G A45C C55G G58C, the yeast fitness is reported as 0.689.
In the case of A36G A45C C66U, the yeast fitness is reported as 0.787.
A36G A45C G52C gave a yeast fitness of 0.533.
A36G A45C G52C A69C showed a yeast fitness of 0.54.
For A36G A45U A70U, the yeast fitness was 0.708.
Work on A36G A57G yielded a yeast fitness of 0.985.
Work on A36G A57G C61U yielded a yeast fitness of 0.56.
With A36G A69G the yeast fitness was 0.932.
In the case of A36G A70C, the yeast fitness is reported as 1.02.
Work on A36G A70G yielded a yeast fitness of 0.914.
A36G A70U gave a yeast fitness of 0.832.
A36G C49U A69C gave a yeast fitness of 0.836.
In the case of A36G C49U U64C G68C, the yeast fitness is reported as no more than 0.5.
For A36G C55A, the yeast fitness was 0.729.
For A36G C55U G68C, the yeast fitness was 0.594.
For A36G C60A, the yeast fitness was 0.575.
In the case of A36G C60G A70G, the yeast fitness is reported as no more than 0.5.
A36G C61G gave a yeast fitness of 0.659.
For A36G C61G A69G, the yeast fitness was 0.56.
A36G C61U A69C showed a yeast fitness of 0.693.
For A36G C61U U64C C66U, the yeast fitness was no more than 0.5.
With A36G C62A the yeast fitness was 0.672.
In the case of A36G C62G, the yeast fitness is reported as 0.905.
A36G C62U gave a yeast fitness of 1.05.
With A36G C66U A69U the yeast fitness was 0.76.
A36G G38C G58C gave a yeast fitness of 0.687.
Work on A36G G38C G63A yielded a yeast fitness of no more than 0.5.
For A36G G39C C49U U54G, the yeast fitness was 0.58.
With A36G G44A the yeast fitness was 0.978.
For A36G G48A C49U, the yeast fitness was 0.606.
A36G G48A G51C showed a yeast fitness of no more than 0.5.
With A36G G48C C60A the yeast fitness was no more than 0.5.
Work on A36G G52A C66A A69U yielded a yeast fitness of no more than 0.5.
Work on A36G G56A A70G yielded a yeast fitness of 0.595.
Work on A36G G58A C60U yielded a yeast fitness of no more than 0.5.
In the case of A36G G67C, the yeast fitness is reported as 0.759.
A36G G68C showed a yeast fitness of 0.779.
A36G U47A G67C showed a yeast fitness of no more than 0.5.
With A36G U47C the yeast fitness was 0.989.
Variant A36G U53A has a yeast fitness of 0.754.
With A36G U54A the yeast fitness was 0.691.
Variant A36G U54A C60G has a yeast fitness of no more than 0.5.
Variant A36G U59C C61A C62U has a yeast fitness of no more than 0.5.
A36G U64C gave a yeast fitness of 0.78.
A36G U64C C66U gave a yeast fitness of 0.768.
For A36U A37U, the yeast fitness was 0.587.
In the case of A36U A37U C55U, the yeast fitness is reported as 0.634.
A36U A40C showed a yeast fitness of 0.54.
A36U A40G U53A gave a yeast fitness of 0.627.
With A36U A40U the yeast fitness was 0.591.
A36U A40U A45G G58C gave a yeast fitness of 0.565.
With A36U A40U C60A the yeast fitness was 0.713.
A36U A42C C55G C61G showed a yeast fitness of no more than 0.5.
In the case of A36U A42C C61G, the yeast fitness is reported as no more than 0.5.
In the case of A36U A42U C46U G56C C61G A65U G67A A70G, the yeast fitness is reported as no more than 0.5.
A36U A43C G44C G48C gave a yeast fitness of no more than 0.5.
Variant A36U A43C U53C has a yeast fitness of no more than 0.5.
Work on A36U A43U yielded a yeast fitness of 0.638.
A36U A45C C49G showed a yeast fitness of 0.704.
Work on A36U A45G yielded a yeast fitness of 0.606.
Variant A36U A45U C46A C66U A69U has a yeast fitness of no more than 0.5.
A36U A45U U53A C62A gave a yeast fitness of no more than 0.5.
With A36U A57C the yeast fitness was 0.528.
A36U A57C C62U showed a yeast fitness of 0.627.
A36U A57G gave a yeast fitness of 0.582.
With A36U A57U the yeast fitness was 0.547.
For A36U A65G, the yeast fitness was 0.673.
For A36U A65U G67A A70G, the yeast fitness was no more than 0.5.
Work on A36U A69U yielded a yeast fitness of 0.623.
A36U A70U showed a yeast fitness of 0.747.
For A36U C46A, the yeast fitness was 0.763.
Work on A36U C46A C62G yielded a yeast fitness of no more than 0.5.
Work on A36U C46G A69U yielded a yeast fitness of 0.538.
Variant A36U C46U has a yeast fitness of 0.608.
A36U C49G G50C showed a yeast fitness of no more than 0.5.
A36U C49G U54C showed a yeast fitness of 0.66.
A36U C49U G58C C66U gave a yeast fitness of no more than 0.5.
Work on A36U C55A yielded a yeast fitness of no more than 0.5.
In the case of A36U C61G A65C, the yeast fitness is reported as no more than 0.5.
A36U C61U gave a yeast fitness of 0.693.
With A36U C61U C66U the yeast fitness was 0.582.
A36U C61U G63A C66U gave a yeast fitness of no more than 0.5.
Variant A36U C62A has a yeast fitness of 0.611.
For A36U C62U, the yeast fitness was 0.645.
Variant A36U C62U A65U has a yeast fitness of 0.519.
Variant A36U G38A has a yeast fitness of 0.617.
Work on A36U G39A yielded a yeast fitness of 0.657.
Work on A36U G39A A45G G63U yielded a yeast fitness of 0.535.
A36U G39C gave a yeast fitness of 0.669.
A36U G41C showed a yeast fitness of 0.686.
With A36U G44A the yeast fitness was 0.578.
A36U G48A showed a yeast fitness of 0.657.
For A36U G48C C49G, the yeast fitness was no more than 0.5.
A36U G50A C61U showed a yeast fitness of no more than 0.5.
With A36U G52C the yeast fitness was 0.53.
Variant A36U G56A has a yeast fitness of 0.574.
Variant A36U G56C has a yeast fitness of 0.563.
Variant A36U G56C A65C has a yeast fitness of no more than 0.5.
With A36U G58C A65U the yeast fitness was no more than 0.5.
For A36U G58C C60U, the yeast fitness was no more than 0.5.
With A36U G63A the yeast fitness was 0.672.
With A36U G68A the yeast fitness was 0.642.
For A36U G68C, the yeast fitness was 0.698.
For A36U U47G A70G, the yeast fitness was no more than 0.5.
A36U U53A gave a yeast fitness of 0.728.
In the case of A36U U53G, the yeast fitness is reported as 0.544.
Variant A36U U59C has a yeast fitness of 0.663.
With A36U U64A the yeast fitness was 0.535.
In the case of A37C A40C U53C, the yeast fitness is reported as 0.526.
Work on A37C A40G G52C U59C A65U yielded a yeast fitness of no more than 0.5.
In the case of A37C A42C A69U, the yeast fitness is reported as 0.749.
In the case of A37C A42C C46A A70C, the yeast fitness is reported as no more than 0.5.
A37C A42C C66A gave a yeast fitness of 0.547.
Work on A37C A42G yielded a yeast fitness of 0.777.
Variant A37C A42G G44A G67A has a yeast fitness of no more than 0.5.
For A37C A43C A65C, the yeast fitness was 0.612.
